21 molecules from ChEMBL document CHEMBL1141565, “Discovery of disubstituted cyclohexanes as a new class of CC chemokine receptor 2 antagonists” (J Med Chem, 2008) can be followed below.

Assay [1] deals with T1, C-C chemokine receptor type 3 (Homo sapiens) (UniProt P51677).
T1 sequence (whole entry): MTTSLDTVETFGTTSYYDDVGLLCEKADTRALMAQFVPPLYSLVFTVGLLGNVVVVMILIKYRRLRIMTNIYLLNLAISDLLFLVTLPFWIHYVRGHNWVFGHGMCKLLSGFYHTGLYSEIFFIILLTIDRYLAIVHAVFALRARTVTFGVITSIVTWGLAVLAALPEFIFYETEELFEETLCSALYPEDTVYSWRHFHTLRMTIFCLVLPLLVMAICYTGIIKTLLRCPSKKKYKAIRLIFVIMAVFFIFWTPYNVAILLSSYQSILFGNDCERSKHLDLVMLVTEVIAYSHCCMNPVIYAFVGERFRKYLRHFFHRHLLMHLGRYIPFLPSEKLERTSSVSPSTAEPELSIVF
Put plainly: Binding affinity for human CCR3 at 10 uM.

The target in assay [2] is T2, C-C chemokine receptor type 2 (Homo sapiens, UniProt P41597). Put plainly: Displacement of radiolabeled MCP1 from human CCR2 in PBMCs. Put shortly:
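Competitive binding: test compound displaces radiolabeled MCP-1 from CCR2 on peripheral blood mononuclear cells. IC50 is given as mean ± SD when n = 2 and mean ± SEM when n > 2, with n the number of determinations.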

A further assay is filed under the species Homo sapiens. Nature of the assay: Selectivity for human CCR2 over human CCR3.
In assay [3] the target is T2, C-C chemokine receptor type 2. Nature of the assay: Binding affinity to wild type CCR2.
Assay [4] is described as follows: Ratio of IC50 for wild type CCR2 to IC50 for CCR2 E291A mutant.
The target of assay [5] is C-C chemokine receptor type 2 (Homo sapiens, UniProt P41597, E291A). Put plainly: Binding affinity to CCR2 E291A mutant.
Assay [6] addresses T2, C-C chemokine receptor type 2. Nature of the assay: Antagonist activity at human CCR2 in PBMCs assessed as inhibition of MCP1-induced calcium flux. The format is functional. For orientation: Calcium flux is commonly read through the fluorescence of an indicator in the cells.
Assay [7] can be described thus: Ratio of IC50 for wild type CCR2 to IC50 for CCR2 T292A mutant.
Assay [8] concerns the target C-C chemokine receptor type 2 (Homo sapiens, UniProt P41597, T292A). Put plainly: Binding affinity to CCR2 T292A mutant.

The structures appear in SMILES notation.

C-C chemokine receptor type 2 (Homo sapiens, UniProt P41597, E291A), sequence (P41597 whole entry E291A): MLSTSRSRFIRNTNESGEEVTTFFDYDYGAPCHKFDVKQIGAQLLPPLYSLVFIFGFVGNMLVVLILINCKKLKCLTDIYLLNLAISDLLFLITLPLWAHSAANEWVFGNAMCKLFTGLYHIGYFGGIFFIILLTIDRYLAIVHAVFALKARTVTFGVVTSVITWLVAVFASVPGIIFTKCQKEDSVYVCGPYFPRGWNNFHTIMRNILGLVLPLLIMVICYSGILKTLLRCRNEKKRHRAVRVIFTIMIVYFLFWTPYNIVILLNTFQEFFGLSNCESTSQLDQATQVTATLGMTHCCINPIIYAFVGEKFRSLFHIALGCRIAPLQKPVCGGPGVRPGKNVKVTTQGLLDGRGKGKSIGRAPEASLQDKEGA
T2 sequence (P41597 whole entry): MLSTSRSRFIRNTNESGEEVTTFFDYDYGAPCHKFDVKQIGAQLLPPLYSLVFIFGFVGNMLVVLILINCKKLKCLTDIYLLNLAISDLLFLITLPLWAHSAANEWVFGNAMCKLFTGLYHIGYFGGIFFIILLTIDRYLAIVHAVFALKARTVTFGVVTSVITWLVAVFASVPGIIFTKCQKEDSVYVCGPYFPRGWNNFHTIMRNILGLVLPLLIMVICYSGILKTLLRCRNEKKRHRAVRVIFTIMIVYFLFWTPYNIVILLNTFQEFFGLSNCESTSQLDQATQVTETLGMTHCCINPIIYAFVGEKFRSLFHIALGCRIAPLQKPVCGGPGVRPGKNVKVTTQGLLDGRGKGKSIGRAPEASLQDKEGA
C-C chemokine receptor type 2 (Homo sapiens, UniProt P41597, T292A), sequence (P41597 whole entry T292A): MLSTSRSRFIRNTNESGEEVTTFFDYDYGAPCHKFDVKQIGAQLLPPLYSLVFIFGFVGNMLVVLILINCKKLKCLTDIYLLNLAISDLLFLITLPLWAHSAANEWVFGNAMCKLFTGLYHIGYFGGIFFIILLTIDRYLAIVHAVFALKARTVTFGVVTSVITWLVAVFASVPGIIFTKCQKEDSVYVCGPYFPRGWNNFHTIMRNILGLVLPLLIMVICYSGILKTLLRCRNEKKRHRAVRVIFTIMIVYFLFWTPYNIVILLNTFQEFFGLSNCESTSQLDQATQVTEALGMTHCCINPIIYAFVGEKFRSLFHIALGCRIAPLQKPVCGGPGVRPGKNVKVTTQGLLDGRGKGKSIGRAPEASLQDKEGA

As usually defined, the inhibition is the relative decrease from the control value, in per cent. As usually defined, the IC50 is the concentration that inhibits the measured activity by half. Regarding `CS(=O)(=O)c1ccc(C(=O)N[C@@H]2CCCC[C@@H]2NC(=O)CNC(=O)c2cccc(C(F)(F)F)c2)cc1` (racemic), the inhibition in [1] turned out to be 3%. In assay [2], this molecule came in with an IC50 of 0.087 µM.
For `O=C(CNC(=O)c1cccc(C(F)(F)F)c1)N[C@H]1CCCC[C@H]1NCc1ccc(OC(F)(F)F)cc1` (racemic), the Selectivity ratio in the assay listed under Homo sapiens was 20. In addition, the inhibition in [1] turned out to be 50%. The molecule further had an IC50 in assay [2] of 0.53 µM.
For `O=C(CNC(=O)c1cccc(C(F)(F)F)c1)N[C@H]1CCCC[C@H]1NCc1ccc(Cl)cc1` (racemic), the IC50 in assay [3] is 0.268 µM; in assay [2], 0.79 µM; in [5], 2.12 µM. Also, in [4], the Ratio IC50 is 7.9. Further, in the assay filed under Homo sapiens, the Selectivity ratio was found to be 20. The inhibition in [1] came out at 24%.
On to `CSc1ccc(C(=O)N[C@@H]2CCCC[C@@H]2NC(=O)CNC(=O)c2cccc(C(F)(F)F)c2)cc1` (racemic), for which the values for the IC50 in assay [6] and in assay [2] were 0.215 µM and 0.064 µM, respectively. This molecule registered an inhibition in assay [1] of 31%.
`Cc1ccc(CN[C@@H]2CCCC[C@@H]2NC(=O)CNC(=O)c2cccc(C(F)(F)F)c2)c(C)c1` (racemic) yielded an inhibition in [1] of 54%. The molecule further returned an IC50 in assay [2] of 2.17 µM.
As to `Nc1ccc(C(F)(F)F)cc1C(=O)NCC(=O)N[C@H]1CCCC[C@H]1NC(=O)c1ccc(S(N)(=O)=O)cc1` (racemic), the IC50 is 0.0048 µM in assay [6] and 0.023 µM in assay [2]. This molecule displayed an inhibition in [1] of 6%.
As for `CSc1ccc(C(=O)N[C@@H]2CCCC[C@@H]2NC(=O)CNC(=O)c2cc(C(F)(F)F)ccc2NC(=O)NC(C)C)cc1`, the IC50 stood at 0.018 µM in assay [6]; 0.0075 µM in assay [3]; 0.0051 µM in assay [2]; 0.304 µM in assay [8]; 0.0037 µM in assay [5]. For the same molecule, the Ratio IC50 came out at 40.5 in [7] and 0.5 in assay [4]. Also, the inhibition in [1] is 37%.
For `O=C(CNC(=O)c1cccc(C(F)(F)F)c1)N[C@H]1CCCC[C@H]1NC(=O)c1ccc(I)cc1`, the IC50 worked out at 0.03 µM in assay [6] and 0.037 µM in assay [2]. For the same molecule, in [1], the inhibition was 27%.
The corresponding values for `NS(=O)(=O)c1ccc(C(=O)N[C@@H]2CCCC[C@@H]2NC(=O)CNC(=O)c2cc(C(F)(F)F)ccc2NC(=O)C2CCCCC2)cc1` (racemic) are 0.0037 µM, 0.009 µM and 10%.
As for `Cc1ccc(CN2CC[C@@H](NC(=O)CNC(=O)c3cccc(C(F)(F)F)c3)C2)c(C)c1`, the Ratio IC50 in [7] is 30.
Turning to `CC(C)c1ccc(CN[C@@H]2CCCC[C@@H]2NC(=O)CNC(=O)c2cccc(C(F)(F)F)c2)cc1` (racemic), the Selectivity ratio in the assay filed under Homo sapiens came to 20. In assay [1], this molecule yielded an inhibition of 55%. In assay [2], this molecule gave an IC50 of 0.36 µM.
`NS(=O)(=O)c1ccc(C(=O)N[C@@H]2CCCC[C@@H]2NC(=O)CNC(=O)c2cccc(C(F)(F)F)c2)cc1` (racemic): the results for the IC50 in assay [6] and in assay [2] were 0.042 µM and 0.021 µM, respectively. Further, the inhibition in [1] is 39%.
`O=C(CNC(=O)c1cccc(C(F)(F)F)c1)N[C@H]1CCCC[C@@H]1NCc1ccc(Cl)cc1Cl` (racemic): the IC50 in assay [2] was 7.86 µM.
With `O=C(CNC(=O)c1cccc(C(F)(F)F)c1)N[C@H]1CCCC[C@@H]1NC(=O)c1ccc(Cl)cc1` (racemic), in [2], the IC50 was 12 µM.
In the case of `Cc1ccc(C(=O)N[C@@H]2CCCC[C@@H]2NC(=O)CNC(=O)c2cccc(C(F)(F)F)c2)c(C)c1` (racemic), the IC50 in [3] came out at 4.13 µM; in assay [2], 4.13 µM; in assay [5], 7.85 µM. Moreover, the Ratio IC50 in assay [4] worked out at 1.9.
Take `Cc1cc(C)c(CN[C@H]2CCCC[C@@H]2NC(=O)CNC(=O)c2cccc(C(F)(F)F)c2)c(C)c1` (racemic): in assay [2], the IC50 was 1.19 µM.
On to `O=C(CNC(=O)c1cccc(C(F)(F)F)c1)N[C@H]1CCCC[C@@H]1NCc1ccc(Cl)cc1` (racemic), for which the inhibition in assay [1] worked out at 50%. The IC50 in assay [2] was 0.97 µM.
For the molecule `Cc1ccc(C(=O)N[C@@H]2CCCC[C@@H]2NC(=O)CNC(=O)c2cccc(C(F)(F)F)c2)cc1` (racemic), the inhibition in [1] was determined as 57%. The IC50 in [2] is 0.55 µM.
As for `Cc1ccc(CN(C)[C@H]2CCCC[C@@H]2NC(=O)CNC(=O)c2cccc(C(F)(F)F)c2)c(C)c1` (racemic), the IC50 in [2] is 3.01 µM.
`Cc1ccc(CN[C@H]2CCCC[C@@H]2NC(=O)CNC(=O)c2cccc(C(F)(F)F)c2)c(C)c1`: the inhibition in [1] was 54%. In addition, in assay [2], the half-inhibitory concentration (IC50) is 0.54 µM.
On to `O=C(CNC(=O)c1cccc(C(F)(F)F)c1)N[C@H]1CCCC[C@H]1NCc1ccc(C(F)(F)F)cc1` (racemic), for which the Selectivity ratio in the assay filed under Homo sapiens is 20. Besides, the inhibition in assay [1] was 47%. For the same molecule, the IC50 in assay [2] worked out at 0.4 µM.
